The structures appear in SMILES notation. Activity calls are given as the source filed them.

The subject of assay [1] is Escherichia coli. Nature of the assay: Antimicrobial activity against Escherichia coli OC9040 by broth microdilution method in presence of polymyxin B nonapeptide. Type of assay: functional. Put shortly:
(§1)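 MICs by CLSI broth microdilution. Where polymyxin B nonapeptide was included, it was present at 2 μg/ml alongside the test compound.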
(Dilution methods test growth across graded concentrations, often in twofold steps.)

The subject of assay [2] is Escherichia coli. The assay is described as follows: Antimicrobial activity against Escherichia coli ATCC 25922 by broth microdilution method in presence of polymyxin B nonapeptide. Type of assay: functional. The method in brief: as §1
The subject of the next assay is Staphylococcus aureus. Nature of the assay: Antimicrobial activity against methicillin-resistant Staphylococcus aureus OC3726 by broth microdilution method in presence of polymyxin B nonapeptide. Type of assay: functional. Put shortly:
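CLSI broth microdilution MIC run in the presence of polymyxin B nonapeptide (PMBN) at 2 μg/ml as a permeabilizer.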

Assay [3] has as its system Escherichia coli. Nature of the assay: Antimicrobial activity against LPS-deffective Escherichia coli OC2530 assessed as cell lysis at 4 times MIC by light microscopy. Format: functional, organism-based. Put shortly: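 Cells were fixed on a glass slide under a coverslip and viewed by light microscopy at ×100/×1.25 oil immersion. Representative images were taken.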
Assay [4] deals with Escherichia coli. The assay is described as follows: Antimicrobial activity against LPS-deffective Escherichia coli OC2530 assessed as log reduction in bacterial count at 2 times MIC after 30 mins relative to control. Type of assay: functional.
Assay [5] has as its system Escherichia coli. The assay is described as follows: Antimicrobial activity against LPS-deffective Escherichia coli OC2530 at MIC after 30 mins relative to control. Type of assay: functional, organism-based.
Assay [6] has as its system Escherichia coli. Nature of the assay: Bactericidal activity against LPS-deffective Escherichia coli OC2530 assessed as log reduction in bacterial count at =>2 times MIC after 3 hrs relative to control. Type of assay: functional.
Assay [7] has as its system Escherichia coli. The assay is described as follows: Antimicrobial activity against LPS-deffective Escherichia coli OC2530 at =< MIC after 3 hrs relative to untreated control. Type of assay: functional, organism-based.
In assay [8] the test system is Escherichia coli. The assay is described as follows: Antimicrobial activity against LPS-deffective Escherichia coli OC2530 at MIC after 3 hrs relative to untreated control. Type of assay: functional.
The test system of assay [9] is Escherichia coli. The assay is described as follows: Antimicrobial activity against LPS-deffective Escherichia coli OC2530 harboring pASK plasmid by broth microdilution method in presence of chloramphenicol. Type of assay: functional. Put shortly: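 CLSI broth microdilution MIC for OC2530 carrying plasmid (empty pASK or pMurF). Medium contained chloramphenicol 3 μg/ml to keep the plasmid and AHT 100 ng/ml to induce MurF expression.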

In assay [10] the test system is Escherichia coli. The assay is described as follows: Inhibition of LPS-deficient Escherichia coli OC2530 MurF assessed as UDP-MurNAc-tripeptide substrate level at 0.5 times MIC by HPLC (reference value: 1 mAU).
Assay [11] has as its system Escherichia coli. Nature of the assay: Inhibition of LPS-deficient Escherichia coli OC2530 MurF harboring pASK plasmid assessed as UDP-MurNAc-tripeptide substrate level at 2 times MIC by HPLC (reference value: 63 +/- 4 mAU). Put shortly:
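Compound added at 2× MIC from 500× stock (DMSO control). After 30 min, muropeptides extracted and quantified by HPLC peak area (mAU); representative of two independent experiments.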

As for `COc1ccc2nc(OC)c([C@@H](c3ccccc3)[C@](O)(CCN(C)C)c3ccccc3)cc2c1`, the MIC with Escherichia coli [1] is 8 µg/mL; in the assay on Escherichia coli [2] it was 8 µg/mL; in the assay on Staphylococcus aureus it was more than 32 µg/mL; in the assay on Escherichia coli [9] it was 16 µg/mL. Further, the result with Escherichia coli [3] and in the assay with Escherichia coli [5] was Active. The FC is given as 1 in the assay with Escherichia coli [4] and 5 with Escherichia coli [6]. Moreover, the result in the assay on Escherichia coli [7] was inactive. Further, the “fold change (FC)” value in the assay on Escherichia coli [8] is recorded as 0.3. For the same compound, the Activity (fold of control) with Escherichia coli [10] is 6. In the assay on Escherichia coli [11], the Activity was 1200 mAU.

The term MIC denotes the smallest concentration in the dilution series that meets the test's criterion for growth inhibition.

Values taken from ChEMBL document CHEMBL1671657, “MurF inhibitors with antibacterial activity: effect on muropeptide levels” (Antimicrob Agents Chemother, 2009).
